Experimental data reported in ChEMBL document CHEMBL1759959, “Synthesis and antitumor activity of 10-arylcamptothecin derivatives” (Bioorg Med Chem Lett, 2011).
The source made the active and inactive calls. The rule behind the calls is not given here.

Key:
HL-60 = assay: Cytotoxicity against human HL60 cells after 3 days; format: functional, cell-based
Summary of the method: (§1)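 HL60 (leukaemia), A549 (lung) and BEL-7402 (liver) human tumour cells exposed to compounds for 3 days; viability read by MTT assay and SRB assay; IC50 (half-maximal inhibitory concentration) reported.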

Bel-7402 = assay: Cytotoxicity against human Bel7402 cells after 3 days; format: functional, cell-based; summary of the method: as §1
A549 [1] = assay: Cytotoxicity against human A549 cells after 3 days; format: functional, cell-based; summary of the method: as §1
A549 [2] = assay: Cell cycle arrest in human A549 cells assessed as accumulation at G0/G1 phase at 25 nM after 24 hrs by flow cytometry (reference value: 62.14%)
A549 [3] = assay: Cell cycle arrest in human A549 cells assessed as accumulation at S phase at 25 nM after 24 hrs by flow cytometry (reference value: 27.52%)
A549 [4] = assay: Cell cycle arrest in human A549 cells assessed as accumulation at G2/M phase at 25 nM after 24 hrs by flow cytometry (reference value: 10.34%)
[5] = Chemical stability of the compound in phosphate saline buffer at pH 7.4 at 50 umol/L by HPLC analysis; format: physicochemical; conditions: pH 7.4, 50 µM
Summary of the method: (§2)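 Lactone stability followed by HPLC with fluorescence detection; drug at 50 μmol/L incubated at pH 7.4, 37 °C in PBS, PBS with human serum albumin, or human blood; each point mean of three determinations, uncertainty 10% or less.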

A549 [6] = assay: Cell cycle arrest in human A549 cells assessed as accumulation at G0/G1 phase at 50 uM after 24 hrs by flow cytometry (reference value: 62.14%); format: functional
A549 [7] = assay: Cell cycle arrest in human A549 cells assessed as accumulation at G0/G1 phase at 12.5 uM after 24 hrs by flow cytometry (reference value: 62.14%); format: functional
A549 [8] = assay: Cell cycle arrest in human A549 cells assessed as accumulation at S phase at 50 uM after 24 hrs by flow cytometry (reference value: 27.52%); format: functional
[9] = Chemical stability of the compound in phosphate saline buffer at pH 7.4 at 50 umol/L by HPLC analysis in presence of human blood; format: physicochemical; conditions: pH 7.4, 50 µM; summary of the method: as §2
A549 [10] = assay: Cell cycle arrest in human A549 cells assessed as accumulation at S phase at 12.5 uM after 24 hrs by flow cytometry (reference value: 27.52%); format: functional
A549 [11] = assay: Cell cycle arrest in human A549 cells assessed as accumulation at G2/M phase at 12.5 uM after 24 hrs by flow cytometry (reference value: 10.34%); format: functional
A549 [12] = assay: Cell cycle arrest in human A549 cells assessed as accumulation at G2/M phase at 50 uM after 24 hrs by flow cytometry (reference value: 10.34%); format: functional
[13] = Chemical stability of the compound in phosphate saline buffer at pH 7.4 at 50 umol/L by HPLC analysis in presence of HAS; format: physicochemical; conditions: pH 7.4, 50 µM; summary of the method: as §2
[14] = molecular target: T1, DNA topoisomerase 1 (Homo sapiens) (UniProt P11387); assay: Inhibition of topoisomerase 1-mediated relaxation of supercoiled pBR322 DNA at 6.25 to 100 uM after 30 mins by […]
T1 sequence (whole entry): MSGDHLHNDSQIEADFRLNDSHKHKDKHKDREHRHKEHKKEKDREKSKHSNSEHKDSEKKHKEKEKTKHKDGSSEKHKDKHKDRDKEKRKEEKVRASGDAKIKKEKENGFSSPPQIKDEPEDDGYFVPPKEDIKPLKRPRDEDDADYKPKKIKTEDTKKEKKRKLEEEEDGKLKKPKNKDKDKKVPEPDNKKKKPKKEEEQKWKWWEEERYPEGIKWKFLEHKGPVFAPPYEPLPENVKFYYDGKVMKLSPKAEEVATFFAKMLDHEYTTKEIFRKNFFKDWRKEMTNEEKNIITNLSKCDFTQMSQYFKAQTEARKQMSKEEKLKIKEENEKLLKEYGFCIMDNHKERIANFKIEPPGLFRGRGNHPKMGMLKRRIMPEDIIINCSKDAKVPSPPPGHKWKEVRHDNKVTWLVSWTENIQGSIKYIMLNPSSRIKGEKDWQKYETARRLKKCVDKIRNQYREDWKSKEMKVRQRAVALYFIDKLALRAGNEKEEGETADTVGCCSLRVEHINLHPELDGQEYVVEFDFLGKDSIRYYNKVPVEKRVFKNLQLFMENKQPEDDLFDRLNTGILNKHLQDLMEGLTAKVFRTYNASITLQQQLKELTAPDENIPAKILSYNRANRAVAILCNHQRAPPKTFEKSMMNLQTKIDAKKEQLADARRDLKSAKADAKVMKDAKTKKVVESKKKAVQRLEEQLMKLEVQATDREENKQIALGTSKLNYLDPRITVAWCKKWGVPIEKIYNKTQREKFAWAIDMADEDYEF
Summary of the method: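 Supercoiled pBR322 DNA incubated with topoisomerase I (1 unit) with or without drug, 37 °C, 30 min; stopped with 10% SDS; products resolved on 1% agarose gel, supercoiled versus relaxed bands scored; camptothecin as reference.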

Row | SMILES | IC50 (HL-60; Homo sapiens, HL-60, 72 h) [µM] | IC50 (Bel-7402; Homo sapiens, Bel-7402, 72 h) [µM] | IC50 (A549 [1]; Homo sapiens, A549, 72 h) [µM] | also measured
1 | CC[C@@]1(O)C(=O)OCc2c1cc1n(c2=O)Cc2cc3cc(-c4ccccc4N(C)C)ccc3nc2-1 | 0.16 | 1.53 | 0.23 | –
2 | CC[C@@]1(O)C(=O)OCc2c1cc1n(c2=O)Cc2cc3cc(-c4ccc(C(=O)O)cc4)ccc3nc2-1 | 1.45 | 13.8 | 11.6 | –
3 | CC[C@@]1(O)C(=O)OCc2c1cc1n(c2=O)Cc2cc3cc(-c4ccccc4Cl)ccc3nc2-1 | 0.59 | 2.46 | 1.12 | –
4 | CC[C@@]1(O)C(=O)OCc2c1cc1n(c2=O)Cc2cc3c(CN(C)C)c(O)ccc3nc2-1 [TOPOTECAN] | 0.052 | 0.47 | 0.071 | Activity (A549 [2]): 40.04%; Activity (A549 [3]): 24.95%; Activity (A549 [4]): 35.02%
5 | CC[C@@]1(O)C(=O)OCc2c1cc1n(c2=O)Cc2cc3cc(-c4ccncc4)ccc3nc2-1 [listing 1 of 2 here] | – | 0.42 | 0.067 | Stability [5]: Stable; Activity (A549 [6]): 22.33%; Activity (A549 [7]): 59.61%; Activity (A549 [8]): 14.24%; Activity (A549 [2]): 44.85%; Stability [9]: Stable; IC50 (HL-60; hl-60): 0.009 µM; Activity (A549 [10]): 18.18%; Activity (A549 [3]): 16.74%; Activity (A549 [4]): 38.41%; Activity (A549 [11]): 22.22%; Activity (A549 [12]): 63.43%; Stability [13]: Stable
6 | CC[C@@]1(O)C(=O)OCc2c1cc1n(c2=O)Cc2cc3cc(-c4cccnc4)ccc3nc2-1 | 0.032 | 0.38 | 0.068 | –
7 | CC[C@@]1(O)C(=O)OCc2c1cc1n(c2=O)Cc2cc3cc(-c4ccncc4)ccc3nc2-1 [listing 2 of 2 here] | – | – | – | inhibition [14]: Active
8 | CC[C@@]1(O)C(=O)OCc2c1cc1n(c2=O)Cc2cc3cc(-c4ccc(O)cc4)ccc3nc2-1 | 0.02 | 1.05 | 0.14 | –
9 | CC[C@@]1(O)C(=O)OCc2c1cc1n(c2=O)Cc2cc3cc(-c4cccc(Cl)c4)ccc3nc2-1 | 0.1 | 0.93 | 0.067 | –
10 | CC[C@@]1(O)C(=O)OCc2c1cc1n(c2=O)Cc2cc3cc(-c4cccs4)ccc3nc2-1 | 0.048 | 0.08 | 0.01 | –
11 | CC[C@@]1(O)C(=O)OCc2c1cc1n(c2=O)Cc2cc3cc(-c4cccc(N(C)C)c4)ccc3nc2-1 | 0.013 | 0.18 | 0.04 | –
12 | CC[C@@]1(O)C(=O)OCc2c1cc1n(c2=O)Cc2cc3cc(-c4ccc(Cl)cc4)ccc3nc2-1 | 0.3 | 3.12 | 0.32 | –
13 | CC[C@@]1(O)C(=O)OCc2c1cc1n(c2=O)Cc2cc3cc(-c4ccc(C(=O)OC)cc4)ccc3nc2-1 | 0.28 | 0.65 | 0.51 | –
14 | CC[C@@]1(O)C(=O)OCc2c1cc1n(c2=O)Cc2cc3cc(-c4cnc5ccccc5c4)ccc3nc2-1 | 1.44 | 6.59 | 5.95 | –
15 | CC[C@@]1(O)C(=O)OCc2c1cc1n(c2=O)Cc2cc3cc(-c4ccc(OC)cc4)ccc3nc2-1 | 0.78 | 5.89 | 0.5 | –
16 | CC[C@@]1(O)C(=O)OCc2c1cc1n(c2=O)Cc2cc3cc(-c4ccc(N(C)C)cc4)ccc3nc2-1 | 2.88 | 36.5 | 2.68 | –
17 | CC[C@@]1(O)C(=O)OCc2c1cc1n(c2=O)Cc2cc3cc(-c4cccc(C(=O)OC)c4)ccc3nc2-1 | 0.049 | 5.12 | 0.023 | –
18 | CC[C@@]1(O)C(=O)OCc2c1cc1n(c2=O)Cc2cc3cc(-c4ccsc4)ccc3nc2-1 | 0.037 | 0.23 | 0.012 | –
19 | CC[C@@]1(O)C(=O)OCc2c1cc1n(c2=O)Cc2cc3cc(-c4ccncc4)ccc3nc2-1.Cl | – | – | – | Activity (A549 [6]): 19.91%; Activity (A549 [7]): 56.19%; Activity (A549 [8]): 0%; Activity (A549 [2]): 31.29%; IC50 (HL-60; hl-60): 0.021 µM; Activity (A549 [10]): 15.74%; Activity (A549 [3]): 22%; Activity (A549 [4]): 46.71%; IC50 (Bel-7402; bel-7402): 0.46 µM; IC50 (A549 [1]; a549): 0.062 µM; Activity (A549 [11]): 28.07%; Activity (A549 [12]): 80.09%
